{"data": "Experimental data collected from several papers", "note": "Lines come from different studies, so protocols differ."}
{"SMILES": "CN1CCN(c2ncc(-c3ccc4nncc(Nc5cnccn5)c4c3)cn2)CC1", "organism": "Leishmania major", "test": "parasite growth", "setting": "intracellular, amastigote", "endpoint": "EC50", "result": "> 5 µM"}
{"SMILES": "C/C(=N\\C(=S)/N=C(\\C)c1c(O)c2ccccc2oc1=O)c1c(O)c2ccccc2oc1=O", "organism": "Aspergillus glaucus", "test": "microbial growth, broth dilution", "setting": "48 h", "endpoint": "MIC", "result": "31.2 µg/mL"}
{"SMILES": "COc1ccc(Nc2cnnc3ccc(-c4ccc(N5CCN(C)CC5)cc4)cc23)nc1", "organism": "Leishmania major", "test": "parasite growth", "setting": "intracellular, amastigote", "endpoint": "EC50", "result": "> 23 µM"}
{"SMILES": "C/C(=N\\C1CCCCC1/N=C(\\C)c1c(O)c2ccccc2oc1=O)c1c(O)c2ccccc2oc1=O (stereo not shown)", "organism": "Aspergillus glaucus", "test": "microbial growth, broth dilution", "setting": "48 h", "endpoint": "MIC", "result": "31.2 µg/mL"}
{"SMILES": "CN1CCN(c2ccc(-c3ccc4c(Nc5ncccn5)cnnc4c3)cc2)CC1", "organism": "Leishmania major", "test": "parasite growth", "setting": "intracellular, amastigote", "endpoint": "EC50", "result": "> 12.6 µM"}
{"SMILES": "CCCCCCCCCCCC[N+](C)(C)Cc1ccccc1", "organism": "Enterococcus faecalis", "test": "microbial growth", "endpoint": "MIC", "result": "63 µM"}
{"SMILES": "COc1ccc(C=NNC(=S)Nc2cccnc2)cc1", "organism": "Leishmania major", "test": "parasite growth, MTT", "setting": "72 h, promastigote", "endpoint": "IC50", "result": "1000 µM"}
{"SMILES": "C/C(=N\\NC(=O)/N=C(\\C)c1c(O)c2ccccc2oc1=O)c1c(O)c2ccccc2oc1=O", "organism": "Aspergillus glaucus", "test": "microbial growth, broth dilution", "setting": "48 h", "endpoint": "MIC", "result": "125 µg/mL"}
{"SMILES": "C=C[C@]1(C)C[C@@H](OC(=O)CS[C@@H]2C[C@H]3CC[C@@H](C2)N3C)[C@]2(C)[C@H](C)CC[C@]3(CCC(=O)[C@H]32)[C@@H](C)[C@@H]1O", "organism": "Enterococcus faecalis", "test": "microbial growth", "setting": "clinical isolate", "endpoint": "MIC90", "result": "> 128 µg/mL"}
{"SMILES": "CNC(=S)NN=Cc1ccc(OC)c(OC)c1", "organism": "Leishmania major", "test": "parasite growth, MTT", "setting": "72 h, promastigote", "endpoint": "IC50", "result": "54.3 µM"}
{"SMILES": "COc1c(N2C[C@@H]3CCCN[C@@H]3C2)c(F)cc2c(=O)c(C(=O)O)cn(C3CC3)c12", "organism": "Enterococcus faecalis", "test": "microbial growth, agar dilution", "system": "ATCC29212", "endpoint": "MIC", "result": "8 µg/mL"}
{"SMILES": "CNC(=S)NN=Cc1ccc([N+](=O)[O-])cc1", "organism": "Leishmania major", "test": "parasite growth, MTT", "setting": "72 h, promastigote", "endpoint": "IC50", "result": "160 µM"}
{"SMILES": "COc1ccc(Nc2cnnc3ccc(-c4cnc(N5CCCN(C)CC5)nc4)cc23)cc1Cl", "organism": "Leishmania major", "test": "parasite growth", "setting": "intracellular, amastigote", "endpoint": "EC50", "result": "> 21 µM"}
{"SMILES": "CC(=O)NC[C@H]1CN(c2ccc(N3CCOCC3)c(F)c2)C(=O)O1", "organism": "Enterococcus faecalis", "test": "microbial growth, agar dilution", "system": "ATCC29212", "endpoint": "MIC", "result": "2 µg/mL"}
{"SMILES": "C/C(=N\\c1nc(N)nc(/N=C(\\C)c2c(O)c3ccccc3oc2=O)n1)c1c(O)c2ccccc2oc1=O", "organism": "Aspergillus glaucus", "test": "microbial growth, broth dilution", "setting": "48 h", "endpoint": "MIC", "result": "31.2 µg/mL"}
{"SMILES": "CNC(=S)NN=Cc1ccc(Br)cc1", "organism": "Leishmania major", "test": "parasite growth", "system": "J774.A1", "setting": "72 h, intracellular, amastigote", "endpoint": "IC50", "result": "31.8 µM"}
{"SMILES": "Cc1ccc(Nc2cnnc3ccc(-c4ccc(N5CCN(C)CC5)cc4)cc23)cn1", "organism": "Leishmania major", "test": "parasite growth", "setting": "intracellular, amastigote", "endpoint": "EC50", "result": "> 24 µM"}
{"SMILES": "C/C(=N\\N=C(/C)c1c(O)c2ccccc2oc1=O)c1c(O)c2ccccc2oc1=O", "organism": "Aspergillus glaucus", "test": "microbial growth, broth dilution", "setting": "48 h", "endpoint": "MIC", "result": "31.2 µg/mL"}
{"SMILES": "Cc1ccc(Nc2cnnc3cc(-c4ccc(N5CCN(C)CC5)cc4)ccc23)cn1", "organism": "Leishmania major", "test": "parasite growth", "setting": "intracellular, amastigote", "endpoint": "EC50", "result": "> 24 µM"}
{"SMILES": "C[C@@H]1[C@H](O)[C@@H](C)/C=C/C=C/C=C/C=C/C=C/C=C/C=C/[C@H](O[C@@H]2O[C@H](C)[C@@H](O)[C@H](N)[C@@H]2O)C[C@@H]2O[C@](O)(C[C@@H](O)C[C@@H](O)[C@H](O)CC[C@@H](O)C[C@@H](O)CC(=O)O[C@H]1C)C[C@H](O)[C@H]2C(=O)O", "organism": "Aspergillus fumigatus", "test": "microbial growth, broth dilution", "system": "AF293", "setting": "48 h", "endpoint": "MIC", "result": "0.5 µg/mL"}
{"SMILES": "CNC(=S)NN=Cc1ccc(C)cc1", "organism": "Leishmania major", "test": "parasite growth", "system": "J774.A1", "setting": "72 h, intracellular, amastigote", "endpoint": "IC50", "result": "1110 µM"}
{"SMILES": "CC1(C)S[C@@H]2[C@H](NC(=O)[C@H](N)c3ccccc3)C(=O)N2[C@H]1C(=O)O", "organism": "Enterococcus faecalis", "test": "microbial growth, agar dilution", "system": "ATCC29212", "endpoint": "MIC", "result": "64 µg/mL"}
{"SMILES": "Cc1ccc(Nc2cnnc3cc(-c4cnc(N5CCCN(C)CC5)nc4)ccc23)cn1", "organism": "Leishmania major", "test": "parasite growth", "setting": "intracellular, amastigote", "endpoint": "EC50", "result": "> 23 µM"}
{"SMILES": "S=C(NN=Cc1ccc(Br)cc1)Nc1cccnc1", "organism": "Leishmania major", "test": "parasite growth", "system": "J774.A1", "setting": "72 h, intracellular, amastigote", "endpoint": "IC50", "result": "627 µM"}
{"SMILES": "CN[C@H](CC(C)C)C(=O)N[C@H]1C(=O)N[C@@H](CC(N)=O)C(=O)N[C@H]2C(=O)N[C@H]3C(=O)N[C@H](C(=O)N[C@H](C(=O)O)c4cc(O)cc(O)c4-c4cc3ccc4O)[C@H](O)c3ccc(c(Cl)c3)Oc3cc2cc(c3O[C@@H]2O[C@H](CO)[C@@H](O)[C@H](O)[C@H]2O[C@H]2C[C@](C)(N)[C@H](O)[C@H](C)O2)Oc2ccc(cc2Cl)[C@H]1O", "organism": "Enterococcus faecalis", "test": "microbial growth, broth dilution", "setting": "clinical isolate", "endpoint": "MIC50", "result": "2 µg/mL"}
{"SMILES": "[H]/N=C(\\N/C(=N/[H])NCCCCCCNC(=N)NC(=N)Nc1ccc(Cl)cc1)Nc1ccc(Cl)cc1", "organism": "Enterococcus faecalis", "test": "microbial growth", "endpoint": "MIC", "result": "4 µM"}
{"SMILES": "CC[C@H]1OC(=O)[C@H](C)[C@@H](O[C@H]2C[C@@](C)(OC)[C@@H](O)[C@H](C)O2)[C@H](C)[C@@H](O[C@@H]2O[C@H](C)C[C@H](N(C)C)[C@H]2O)[C@](C)(O)C[C@@H](C)/C(=N\\OCOCCOC)[C@H](C)[C@@H](O)[C@]1(C)O", "organism": "Enterococcus faecalis", "test": "microbial growth, agar dilution", "system": "ATCC29212", "endpoint": "MIC", "result": "128 µg/mL"}
{"SMILES": "C[C@@H]1[C@H](O)[C@@H](C)/C=C/C=C/C=C/C=C/C=C/C=C/C=C/[C@H](O[C@@H]2O[C@H](C)[C@@H](O)[C@H](N)[C@@H]2O)C[C@@H]2O[C@](O)(C[C@@H](O)C[C@@H](O)[C@H](O)CC[C@@H](O)C[C@@H](O)CC(=O)O[C@H]1C)C[C@H](O)[C@H]2C(=O)O", "organism": "Leishmania major", "test": "parasite growth", "system": "J774.A1", "setting": "72 h, intracellular, amastigote", "endpoint": "IC50", "result": "17.5 µM"}
{"SMILES": "CN1CCN(c2ccc(-c3ccc4c(Nc5cnccn5)cnnc4c3)cc2)CC1", "organism": "Leishmania major", "test": "parasite growth", "setting": "intracellular, amastigote", "endpoint": "EC50", "result": "> 25 µM"}
{"SMILES": "COc1ccc(C=NNC(=S)Nc2cccnc2)cc1OC", "organism": "Leishmania major", "test": "parasite growth, MTT", "setting": "72 h, promastigote", "endpoint": "IC50", "result": "1080 µM"}
{"SMILES": "Cc1c2c(nn1C)CSCc1cc(n(C)n1)CSc1cc(c3ccccc3c1)OCCCc1c(C(=O)O)n(C)c3c-2c(Cl)ccc13", "organism": "Enterococcus faecalis", "test": "microbial growth, broth dilution", "setting": "clinical isolate", "endpoint": "MIC90", "result": "25 µM"}
